Tests used:
MDA-N = assay: Growth inhibition of human MDA-N cells; format: functional; conditions: read-out: pLC50 (the source's name) (converted)
M14 = assay: Growth inhibition of human M14 cells; format: functional; conditions: read-out: pLC50 (the source's name) (converted)
HOP-18 = assay: Growth inhibition of human HOP18 cells; format: functional; conditions: read-out: pLC50 (the source's name) (converted)
[1] = Growth inhibition of human OVACR4 cells; format: functional; conditions: read-out: pLC50 (the source's name) (converted)
BT-549 = assay: Growth inhibition of human BT549 cells; format: functional
RXF 393 = assay: Growth inhibition of human […] cells; format: functional; conditions: read-out: pLC50 (the source's name) (converted)
EKVX = assay: Growth inhibition of human EKVX cells; format: functional; conditions: read-out: pLC50 (the source's name) (converted)
HCT-116 = assay: Growth inhibition of human HCT116 cells; format: functional; conditions: read-out: pLC50 (the source's name) (converted)
[2] = Growth inhibition of human OVACR8 cells; format: functional; conditions: read-out: pLC50 (the source's name) (converted)
[3] = Growth inhibition of human MCF7/ADR-RES cells; format: functional; conditions: NCI/ADR-RES, read-out: pLC50 (the source's name) (converted)
U-251 = assay: Growth inhibition of human U251 cells; format: functional; conditions: read-out: pLC50 (the source's name) (converted)
Outline: (§1)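 Tested at the NCI in its human disease-oriented in vitro screen of 60 tumour cell lines, following the Monks et al. methods. Activity is expressed as GI50, given as log molar values.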

COLO 205 = assay: Growth inhibition of human COLO205 cells; format: functional
SNB-75 = assay: Growth inhibition of human SNB75 cells; format: functional; conditions: read-out: pLC50 (the source's name) (converted); outline: as §1
DMS-273 = assay: Growth inhibition of human DMS273 cells; format: functional
HOP-62 = assay: Growth inhibition of human HOP62 cells; format: functional
CCRF-CEM = assay: Growth inhibition of human CCRF-CEM cells; format: functional
NCI-H23 = assay: Growth inhibition of human NCI-H23 cells; format: functional
PC-3 = assay: Growth inhibition of human PC3 cells; format: functional; conditions: read-out: pLC50 (the source's name) (converted)
NCI-H460 = assay: Growth inhibition of human NCI-H460 cells; format: functional
[4] = Growth inhibition of human DMS144 cells; format: functional
MDA-MB-231 = assay: Growth inhibition of human MDA-MB-231 cells; format: functional; conditions: read-out: pLC50 (the source's name) (converted)
SF-539 = assay: Growth inhibition of human SF539 cells; format: functional; conditions: read-out: pLC50 (the source's name) (converted); outline: as §1
KM12 = assay: Growth inhibition of human KM12 cells; format: functional; conditions: read-out: pLC50 (the source's name) (converted)
[5] = Growth inhibition of human RPMI8266 cells; format: functional; conditions: read-out: pLC50 (the source's name) (converted)
M19-MEL = assay: Growth inhibition of human M19-MEL cells; format: functional; conditions: read-out: pLC50 (the source's name) (converted)
Hs-578T = assay: Growth inhibition of human HS578T cells; format: functional; conditions: read-out: pLC50 (the source's name) (converted)
SF-268 = assay: Growth inhibition of human SF268 cells; format: functional; outline: as §1
MOLT-4 = assay: Growth inhibition of human MOLT4 cells; format: functional
DLD-1 = assay: Growth inhibition of human DLD1 cells; format: functional
SW-620 = assay: Growth inhibition of human SW620 cells; format: functional; outline: as §1
A549 = assay: Growth inhibition of human A549 cells; format: functional
SR = assay: Growth inhibition of human SR cells; format: functional; outline: as §1
SNB-19 = assay: Growth inhibition of human SNB19 cells; format: functional; conditions: read-out: pLC50 (the source's name) (converted); outline: as §1
HOP-92 = assay: Growth inhibition of human HOP92 cells; format: functional; conditions: read-out: pLC50 (the source's name) (converted)
KM-20L2 = assay: Growth inhibition of human KM20L2 cells; format: functional; conditions: read-out: pLC50 (the source's name) (converted)
SK-OV-3 = assay: Growth inhibition of human SK-OV-3 cells; format: functional; conditions: read-out: pLC50 (the source's name) (converted); outline: as §1
DU-145 = assay: Growth inhibition of human DU145 cells; format: functional; conditions: read-out: pLC50 (the source's name) (converted)
UO-31 = assay: Growth inhibition of human UO31 cells; format: functional; conditions: read-out: pLC50 (the source's name) (converted); outline: as §1
SK-MEL-28 = assay: Growth inhibition of human SK-MEL-28 cells; format: functional; conditions: read-out: pLC50 (the source's name) (converted); outline: as §1
786-0 = assay: Growth inhibition of human 786-0 cells; format: functional; conditions: read-out: pLC50 (the source's name) (converted)
T47D = assay: Growth inhibition of human T47D cells; format: functional; outline: as §1
XF498 = assay: Growth inhibition of human XF498 cells; format: functional; conditions: read-out: pLC50 (the source's name) (converted); outline: as §1
SN12C = assay: Growth inhibition of human SN12C cells; format: functional; conditions: read-out: pLC50 (the source's name) (converted); outline: as §1
Malme-3M = assay: Growth inhibition of human MALME-3M cells; format: functional; conditions: read-out: pLC50 (the source's name) (converted)
SK-MEL-2 = assay: Growth inhibition of human SK-MEL-2 cells; format: functional; conditions: read-out: pLC50 (the source's name) (converted); outline: as §1
[6] = Growth inhibition of human OVACR5 cells; format: functional; conditions: read-out: pLC50 (the source's name) (converted)
MCF7 = assay: Growth inhibition of human MCF7 cells; format: functional; conditions: read-out: pLC50 (the source's name) (converted)
SK-MEL-5 = assay: Growth inhibition of human SK-MEL-5 cells; format: functional; conditions: read-out: pLC50 (the source's name) (converted); outline: as §1
SF-295 = assay: Growth inhibition of human SF295 cells; format: functional; conditions: read-out: pLC50 (the source's name) (converted); outline: as §1
LOX IMVI = assay: Growth inhibition of human LOX IMVI cells; format: functional; conditions: read-out: pLC50 (the source's name) (converted)
[7] = Growth inhibition of human LXFL529 cells; format: functional; conditions: LXFL 529
UACC-257 = assay: Growth inhibition of human UACC257 cells; format: functional; conditions: read-out: pLC50 (the source's name) (converted); outline: as §1
HT-29 = assay: Growth inhibition of human HT29 cells; format: functional
CAKI-1 = assay: Growth inhibition of human CAKI1 cells; format: functional; conditions: read-out: pLC50 (the source's name) (converted)
UACC-62 = assay: Growth inhibition of human UACC62 cells; format: functional; conditions: read-out: pLC50 (the source's name) (converted); outline: as §1
MDA-MB-435 = assay: Growth inhibition of human MDA-MB-435 cells; format: functional
HCC 2998 = assay: Growth inhibition of human HCC2998 cells; format: functional
TK-10 = assay: Growth inhibition of human TK10 cells; format: functional; conditions: read-out: pLC50 (the source's name) (converted); outline: as §1
NCI-H522 = assay: Growth inhibition of human NCI-H522 cells; format: functional; conditions: read-out: pLC50 (the source's name) (converted)
A498 = assay: Growth inhibition of human A498 cells; format: functional; conditions: read-out: pLC50 (the source's name) (converted)
NCI-H226 = assay: Growth inhibition of human NCI-H226 cells; format: functional
K562 = assay: Growth inhibition of human K562 cells; format: functional
HCT-15 = assay: Growth inhibition of human HCT15 cells; format: functional; conditions: read-out: pLC50 (the source's name) (converted)
ACHN = assay: Growth inhibition of human ACHN cells; format: functional; conditions: read-out: pLC50 (the source's name) (converted)
[8] = Growth inhibition of human […] cells; format: functional; conditions: read-out: pLC50 (the source's name) (converted)
IGROV-1 = assay: Growth inhibition of human IGROV1 cells; format: functional; conditions: read-out: pLC50 (the source's name) (converted)
[9] = Growth inhibition of human HL60(TB) cells; format: functional, HL-60(TB); conditions: HL-60, read-out: pLC50 (the source's name) (converted)
NCI-H322M = assay: Growth inhibition of human NCI-H322M cells; format: functional

C=C(C)C1CC2(C)CC1c1c(c(C)cc3c1[nH]c1ccccc13)O2 (stereo unspecified)
> 25.1 µM: CC50 (MDA-N) | CC50 (M14) | CC50 (HOP-18) | CC50 [1] | LC50 (BT-549) | CC50 (RXF 393) | CC50 (EKVX) | CC50 (HCT-116) | CC50 [2] | CC50 [3] | CC50 (U-251) | LC50 (COLO 205) | CC50 (SNB-75) | LC50 (DMS-273) | LC50 (HOP-62) | LC50 (CCRF-CEM) | LC50 (NCI-H23) | CC50 (PC-3) | LC50 (NCI-H460) | LC50 [4] | CC50 (MDA-MB-231) | CC50 (SF-539) | CC50 (KM12) | CC50 [5] | CC50 (M19-MEL) | CC50 (Hs-578T) | LC50 (SF-268) | LC50 (MOLT-4) | LC50 (DLD-1) | LC50 (SW-620) | LC50 (A549) | LC50 (SR) | CC50 (SNB-19) | CC50 (HOP-92) | CC50 (KM-20L2) | CC50 (SK-OV-3) | CC50 (DU-145) | CC50 (UO-31) | CC50 (SK-MEL-28) | CC50 (786-0) | LC50 (T47D) | CC50 (XF498) | CC50 (SN12C) | CC50 (Malme-3M) | CC50 (SK-MEL-2) | CC50 [6] | CC50 (MCF7) | CC50 (SK-MEL-5) | CC50 (SF-295) | CC50 (LOX IMVI) | LC50 [7] | CC50 (UACC-257) | LC50 (HT-29) | CC50 (CAKI-1) | CC50 (UACC-62) | LC50 (MDA-MB-435) | LC50 (HCC 2998) | CC50 (TK-10) | CC50 (NCI-H522) | CC50 (A498) | LC50 (NCI-H226) | LC50 (K562) | CC50 (HCT-15) | CC50 (ACHN) | CC50 [8] | CC50 (IGROV-1) | CC50 [9] | LC50 (NCI-H322M)

Cc1cc2c3ccccc3n3c2c2c1O[C@@]1(C)CC[C@H]([C@@H]2C1)C3(C)C
> 25.1 µM: CC50 (MDA-N) | CC50 (M14) | CC50 (HOP-18) | CC50 [1] | LC50 (BT-549) | CC50 (RXF 393) | CC50 (EKVX) | CC50 (HCT-116) | CC50 [2] | CC50 [3] | CC50 (U-251) | LC50 (COLO 205) | CC50 (SNB-75) | LC50 (DMS-273) | LC50 (HOP-62) | LC50 (CCRF-CEM) | LC50 (NCI-H23) | CC50 (PC-3) | LC50 (NCI-H460) | LC50 [4] | CC50 (MDA-MB-231) | CC50 (SF-539) | CC50 (KM12) | CC50 [5] | CC50 (M19-MEL) | CC50 (Hs-578T) | LC50 (SF-268) | LC50 (MOLT-4) | LC50 (DLD-1) | LC50 (SW-620) | LC50 (A549) | LC50 (SR) | CC50 (SNB-19) | CC50 (HOP-92) | CC50 (KM-20L2) | CC50 (SK-OV-3) | CC50 (DU-145) | CC50 (UO-31) | CC50 (SK-MEL-28) | CC50 (786-0) | LC50 (T47D) | CC50 (XF498) | CC50 (SN12C) | CC50 (Malme-3M) | CC50 (SK-MEL-2) | CC50 [6] | CC50 (MCF7) | CC50 (SK-MEL-5) | CC50 (SF-295) | CC50 (LOX IMVI) | LC50 [7] | CC50 (UACC-257) | LC50 (HT-29) | CC50 (CAKI-1) | CC50 (UACC-62) | LC50 (MDA-MB-435) | LC50 (HCC 2998) | CC50 (TK-10) | CC50 (NCI-H522) | CC50 (A498) | LC50 (NCI-H226) | LC50 (K562) | CC50 (HCT-15) | CC50 (ACHN) | CC50 [8] | CC50 (IGROV-1) | CC50 [9] | LC50 (NCI-H322M)

Reference: ChEMBL document CHEMBL1142636 (2000)
